These results are taken from ChEMBL document CHEMBL4359929, “Piperidine and piperazine inhibitors of fatty acid amide hydrolase targeting excitotoxic pathology” (Bioorg Med Chem, 2019).

The structures appear in SMILES notation. Activity calls are given as the source filed them. No cut-off for these calls is given here.

Data set [1] can be described thus: Stability in rat liver microsomes assessed as half life. Format: ADME, Microsome. The procedure, abridged: (§1)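 Stability assessed as half-life in human, rat and mouse plasma and gastric fluid, and in human, rat and mouse liver microsomal preparations.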
On the technique in general: Liver microsomes are a subcellular fraction often used to study metabolism.

A short description of data set [2]: Stability in mouse gastric fluid assessed as half life. Format: ADME, tissue-based, Gastric juice. The procedure, abridged:
as §1

Data set [3] is described as follows: Stability in human liver microsomes assessed as half life. It is filed as ADME, Microsome. Put shortly: as §1
A short description of data set [4]: Selectivity ratio of IC50 for human full length ABHD6 expressed in Escherichia coli cells to IC50 for rat recombinant His/GST-tagged FAAH expressed in Escherichia coli cells by fluorescence based assay.
In data set [5] the test system is Hippocampus. The data set is described as follows: Neuroprotective activity against Sprague-Dawley rat hippocampus assessed as decrease in KA-induced excitotoxicity by measuring increase in GluR1 level in dense neuropil at 3 to 30 uM preincubated for 1 hr followed by KA stimulation for 2 hrs in continued presence of compound followed by KA wash out and then further incubation with compound for 24 hrs by immunostaining analysis. Format: functional, tissue-based. The procedure, abridged:
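Same hippocampal slice kainic acid protocol (60 μM, 2 h, after 1 h pretreatment; 24 h recovery with compound). Fixed hippocampal tissue from each treatment group immunostained with anti-GluR1 (1:200).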

For data set [6], the target named is T1, Fatty-acid amide hydrolase 1 (Homo sapiens, UniProt O00519).
T1 sequence (O00519 whole entry): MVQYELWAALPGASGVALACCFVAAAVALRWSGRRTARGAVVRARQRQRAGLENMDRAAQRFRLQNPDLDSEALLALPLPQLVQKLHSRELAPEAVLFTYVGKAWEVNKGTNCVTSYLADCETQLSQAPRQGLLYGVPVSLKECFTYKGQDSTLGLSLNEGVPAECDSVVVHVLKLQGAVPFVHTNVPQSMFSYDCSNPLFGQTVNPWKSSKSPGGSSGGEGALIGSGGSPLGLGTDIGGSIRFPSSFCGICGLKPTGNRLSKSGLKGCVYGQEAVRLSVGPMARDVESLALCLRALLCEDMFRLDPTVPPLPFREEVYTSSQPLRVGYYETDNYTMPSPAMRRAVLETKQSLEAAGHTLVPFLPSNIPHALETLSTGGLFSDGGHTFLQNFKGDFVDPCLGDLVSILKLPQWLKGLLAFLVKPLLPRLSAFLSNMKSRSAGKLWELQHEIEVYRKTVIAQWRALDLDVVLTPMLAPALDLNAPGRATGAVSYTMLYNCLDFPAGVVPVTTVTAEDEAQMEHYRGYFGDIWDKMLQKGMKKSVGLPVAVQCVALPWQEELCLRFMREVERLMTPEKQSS
The data set is described as follows: Inhibition of human recombinant MBP-tagged FAAH expressed in Escherichia coli cells using AAMCA as substrate incubated for 15 mins followed by substrate addition and measured after every 20 mins for 4 hrs by fluorescence based assay. The procedure, abridged: (§2)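 Fluorescent enzyme assay in throughput format. Human recombinant FAAH or purified rat FAAH used arachidonoyl 7-amino-4-methylcoumarin amide as substrate; human recombinant MGL was run by a similar fluorometric procedure.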

Data set [7] in a line: Stability in mouse plasma assessed as half life. Format: ADME, cell-free. Put shortly: as §1
Data set [8] concerns Hippocampus. Kind of data set: Neuroprotective activity against Sprague-Dawley rat hippocampus assessed as decrease in KA-induced excitotoxicity by measuring increase in GluR1 level at 3 to 30 uM preincubated for 1 hr followed by KA stimulation for 2 hrs in continued presence of compound followed by KA wash out and then further incubation with compound for 24 hrs by immunoblot analysis. It is filed as functional, tissue-based. Put shortly:
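Sprague-Dawley rat hippocampal slices (400 μm, postnatal day 12) cultured 18–20 days at 37 °C, 5% CO2. Pretreated 60 min with 3–30 μM compound or 0.1% DMSO, then 60 μM kainic acid for 2 h with compound. Three washouts, then 24 h recovery with 30 μM compound. Harvested in groups of 7–9; GluR1, synaptophysin and synapsin IIb by immunoblot with optical density. Unpaired t-tests.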

For data set [9], the target named is T2, Fatty-acid amide hydrolase 1 (Rattus norvegicus, UniProt P97612).
T2 sequence (P97612 whole entry): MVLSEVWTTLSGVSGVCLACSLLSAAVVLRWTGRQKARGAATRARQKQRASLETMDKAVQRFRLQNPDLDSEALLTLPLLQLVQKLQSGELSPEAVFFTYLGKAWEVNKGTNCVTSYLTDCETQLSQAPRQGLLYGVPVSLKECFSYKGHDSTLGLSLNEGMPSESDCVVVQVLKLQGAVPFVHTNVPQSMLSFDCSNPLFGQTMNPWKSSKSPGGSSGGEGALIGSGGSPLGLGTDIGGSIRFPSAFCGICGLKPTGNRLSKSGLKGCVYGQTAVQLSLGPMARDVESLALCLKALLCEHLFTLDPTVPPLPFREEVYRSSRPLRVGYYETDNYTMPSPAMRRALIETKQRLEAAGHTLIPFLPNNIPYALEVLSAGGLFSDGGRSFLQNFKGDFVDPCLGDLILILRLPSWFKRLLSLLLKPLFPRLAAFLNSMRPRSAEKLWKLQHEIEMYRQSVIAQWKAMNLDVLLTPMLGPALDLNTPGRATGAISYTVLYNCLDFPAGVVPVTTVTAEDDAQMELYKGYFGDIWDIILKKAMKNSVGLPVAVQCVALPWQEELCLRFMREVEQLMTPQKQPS
The data set is described as follows: Inhibition of rat recombinant His/GST-tagged FAAH expressed in Escherichia coli cells using AAMCA as substrate incubated for 15 mins followed by substrate addition and measured after every 20 mins for 4 hrs by fluorescence based assay. The procedure, abridged: as §2

Data set [10] relates to Hippocampus. Kind of data set: Neuroprotective activity against Sprague-Dawley rat hippocampus assessed as decrease in KA-induced excitotoxicity by measuring increase in syn protein level in dense neuropil at 3 to 30 uM preincubated for 1 hr followed by KA stimulation for 2 hrs in continued presence of compound followed by KA wash out and then further incubation with compound for 24 hrs by immunostaining analysis. Format: functional, tissue-based.

For data set [11], the target named is Cannabinoid receptor 2 (Mus musculus) (UniProt P47936). Kind of data set: Displacement of [3H]CP55940 from mouse CB2 receptor expressed in HEK293 cells by competition-equilibrium binding analysis. Format: cell-based. The procedure, abridged:
(§3)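 HEK293 cell membranes expressing mouse or human CB2; competition-equilibrium binding against [3H]CP-55,940.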

Data set [12] addresses Cannabinoid receptor 2 (Homo sapiens) (UniProt P34972). Kind of data set: Displacement of [3H]CP55940 from human CB2 receptor expressed in HEK293 cells by competition-equilibrium binding analysis. It is filed as cell-based. The procedure, abridged: as §3
The nature of data set [13]: Stability in rat plasma assessed as half life. It is filed as ADME, cell-free. The procedure, abridged:
as §1

For the next data set, the species on record is Rattus norvegicus. The data set is described as follows: Neuroprotective activity against Sprague-Dawley rat assessed as decrease in KA-induced seizure severity. Format: functional, organism-based.

Cannabinoid receptor 2 (Mus musculus), sequence (P47936 whole entry): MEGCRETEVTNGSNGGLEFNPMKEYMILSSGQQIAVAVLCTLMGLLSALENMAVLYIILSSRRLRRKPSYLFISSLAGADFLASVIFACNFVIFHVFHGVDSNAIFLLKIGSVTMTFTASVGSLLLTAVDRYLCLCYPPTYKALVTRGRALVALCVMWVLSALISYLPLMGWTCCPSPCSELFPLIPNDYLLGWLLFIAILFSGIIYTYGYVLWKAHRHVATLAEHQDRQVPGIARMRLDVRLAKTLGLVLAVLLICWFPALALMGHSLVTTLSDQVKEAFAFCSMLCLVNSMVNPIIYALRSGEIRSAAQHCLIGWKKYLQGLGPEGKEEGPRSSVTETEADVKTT
Cannabinoid receptor 2 (Homo sapiens), sequence (P34972 whole entry): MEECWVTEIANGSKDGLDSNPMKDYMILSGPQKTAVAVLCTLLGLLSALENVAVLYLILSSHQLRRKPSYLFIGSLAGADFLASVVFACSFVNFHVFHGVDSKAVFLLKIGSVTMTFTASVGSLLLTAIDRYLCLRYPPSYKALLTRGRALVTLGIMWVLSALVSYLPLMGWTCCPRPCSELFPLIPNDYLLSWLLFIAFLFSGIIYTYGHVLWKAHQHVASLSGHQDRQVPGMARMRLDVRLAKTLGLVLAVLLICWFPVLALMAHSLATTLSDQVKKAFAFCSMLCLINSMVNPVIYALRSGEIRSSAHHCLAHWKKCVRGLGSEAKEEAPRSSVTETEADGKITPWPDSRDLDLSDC

As to `O=C(Oc1cccc(N2CCS(=O)(=O)CC2)c1)N1CCC(c2ccc(N3CCC3)cc2)CC1`, the half-life in data set [1] was 15 to 25 min; in [2] it was greater than 60 min; in [3], 15 to 25 min; in data set [7], greater than 60 min; in data set [13] it was greater than 60 min. The Ratio IC50 in data set [4] is greater than 1000. The inhibition result in the data set on Hippocampus [5], in the data set on Hippocampus [8] and in the data set on Hippocampus [10] was “Active” in each case. Besides, the figures for the half-inhibitory concentration (IC50) in data set [6] and in data set [9] were 7.9 nM and 5.8 nM, respectively. Also, the result in data set [11] and in [12] was inactive. Moreover, the outcome in the data set filed under Rattus norvegicus was Active.
Consider `C[C@@H]1CN(c2ccc(F)cc2)CCN1C(=O)Oc1cccc(N2CCS(=O)(=O)CC2)c1`, for which the half-life in data set [1] was 15 to 25 min; in [2] it was greater than 60 min; in [3], 15 to 25 min; in [7], greater than 60 min; in data set [13] it was greater than 60 min. Further, the Ratio IC50 in [4] is greater than 1000. The values for the 50% inhibitory concentration (IC50) in [6] and in [9] were 11.7 nM and 6.3 nM, respectively. Further, in the data set on Hippocampus [8], the inhibition entry is “Active”. Further, the outcome in data set [11] and in data set [12] was inactive.

In general, half-life refers to the time in which the quantity being followed falls by half. The term IC50 denotes the midpoint of a concentration-inhibition curve.
